From ChEMBL document CHEMBL1949525, “Boranophosphate isoster controls P2Y-receptor subtype selectivity and metabolic stability of dinucleoside polyphosphate analogues” (J Med Chem, 2012)
Calls of active or inactive are those of the source. The rule behind the calls is not given here.

Tests used:
[1] = tested on: e-NPP1; experiment: (§1) Stability of the compound assessed as human e-NPP1-mediated hydrolysis at pH 8.5 after 20 mins by HPLC analysis; format: ADME; conditions: human, human e-NPP1 enzyme, pH 8.5; read-out: Drug degradation
How it was run: (§2)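 Human NPP1 preparation preincubated 3 min at 37 °C in 1 mM CaCl2, 200 mM NaCl, 10 mM KCl, 100 mM Tris, pH 8.5. Started with 0.2 mM dinucleotide solution (added volume) and stopped after 20 min in ice-cold perchloric acid. Neutralised with KOH, then NMP formation followed by HPLC. Percent substrate hydrolysed is the mean of two experiments run in triplicate.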

[2] = as §1; format: ADME; conditions: buffer, pH 8.5, 20 min; how it was run: as §2
[3] = Chemical stability of the compound at pH mimicking gastric juice acidity; format: physicochemical; conditions: simulated gi fluid
[4] = Chemical stability of the compound at physiological conditions; format: physicochemical
[5] = target: P2Y purinoceptor 1 (Meleagris gallopavo) (UniProt P49652); experiment: (§3) Agonist activity at turkey P2Y purinoceptor 1 expressed in human 1321N1 cells assessed as increase in intracellular calcium concentration by spectrofluorimetry; format: functional, cell-based
P2Y purinoceptor 1 (Meleagris gallopavo), sequence (P49652 whole entry): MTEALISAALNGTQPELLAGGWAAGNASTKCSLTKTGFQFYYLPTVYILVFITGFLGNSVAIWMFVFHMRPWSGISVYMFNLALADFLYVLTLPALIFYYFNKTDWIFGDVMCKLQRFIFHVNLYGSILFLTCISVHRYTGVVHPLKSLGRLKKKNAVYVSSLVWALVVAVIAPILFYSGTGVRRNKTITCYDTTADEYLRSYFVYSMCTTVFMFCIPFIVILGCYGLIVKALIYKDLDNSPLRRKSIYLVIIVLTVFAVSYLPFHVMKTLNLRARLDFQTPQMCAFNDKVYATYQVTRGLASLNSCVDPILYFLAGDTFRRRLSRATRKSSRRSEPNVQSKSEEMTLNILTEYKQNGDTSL

[6] = target: T1, P2Y purinoceptor 2 (Homo sapiens, UniProt P41231); experiment: Agonist activity at human P2Y purinoceptor 2 expressed in human 1321N1 cells assessed as increase in intracellular calcium concentration by spectrofluorimetry; format: functional, cell-based
T1 sequence (P41231 whole entry): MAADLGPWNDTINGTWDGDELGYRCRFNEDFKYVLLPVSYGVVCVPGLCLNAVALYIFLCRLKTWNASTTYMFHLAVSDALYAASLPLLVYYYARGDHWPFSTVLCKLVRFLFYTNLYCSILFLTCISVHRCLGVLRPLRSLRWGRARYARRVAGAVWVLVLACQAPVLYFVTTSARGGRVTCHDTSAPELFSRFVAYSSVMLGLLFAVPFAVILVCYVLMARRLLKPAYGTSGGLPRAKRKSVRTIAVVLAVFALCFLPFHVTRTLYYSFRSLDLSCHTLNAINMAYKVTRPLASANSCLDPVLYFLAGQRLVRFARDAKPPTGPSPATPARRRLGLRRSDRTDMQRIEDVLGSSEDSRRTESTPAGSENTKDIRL

[7] = target: P2Y purinoceptor 1 (Meleagris gallopavo, UniProt P49652); experiment: as §3; format: functional, cell-based; conditions: read-out: EC50
P2Y purinoceptor 1, sequence (P49652 whole entry): as the sequence (P49652 whole entry) above

[8] = target: T2, P2Y purinoceptor 4 (Homo sapiens, UniProt P51582); experiment: Agonist activity at human P2Y purinoceptor 4 expressed in human 1321N1 cells assessed as increase in intracellular calcium concentration by spectrofluorimetry; format: functional, cell-based; conditions: 1321-n1
T2 sequence (P51582 whole entry): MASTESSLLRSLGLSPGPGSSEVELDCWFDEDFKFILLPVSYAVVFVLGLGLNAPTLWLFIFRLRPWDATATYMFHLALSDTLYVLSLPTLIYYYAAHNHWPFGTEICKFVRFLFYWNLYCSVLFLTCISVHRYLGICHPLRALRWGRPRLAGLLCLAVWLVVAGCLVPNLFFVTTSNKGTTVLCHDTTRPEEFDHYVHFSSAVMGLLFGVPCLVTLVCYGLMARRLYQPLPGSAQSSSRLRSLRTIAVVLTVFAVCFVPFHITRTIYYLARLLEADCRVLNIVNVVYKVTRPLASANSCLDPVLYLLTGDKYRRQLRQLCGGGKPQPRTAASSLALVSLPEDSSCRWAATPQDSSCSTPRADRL
How it was run: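 1321N1 astrocytoma cells (no endogenous P2Y receptors) stably expressing hP2Y4, grown in DMEM with 5% FBS, penicillin/streptomycin and 500 μg/mL G-418. Fura-2-loaded cell suspensions; compounds applied at various concentrations, 37 °C, 10 mM Hepes-buffered saline pH 7.4 with 1 mM CaCl2/MgCl2. Peak [Ca2+]i rise by dual-excitation fluorometry gives EC50; UTP reference agonist; three experiments on separate days.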

[9] = target: P2Y purinoceptor 6 (Rattus norvegicus, UniProt Q63371); experiment: Agonist activity at rat P2Y purinoceptor 6 expressed in human 1321N1 cells assessed as increase in intracellular calcium concentration by spectrofluorimetry; format: functional, cell-based
P2Y purinoceptor 6, sequence (Q63371 whole entry): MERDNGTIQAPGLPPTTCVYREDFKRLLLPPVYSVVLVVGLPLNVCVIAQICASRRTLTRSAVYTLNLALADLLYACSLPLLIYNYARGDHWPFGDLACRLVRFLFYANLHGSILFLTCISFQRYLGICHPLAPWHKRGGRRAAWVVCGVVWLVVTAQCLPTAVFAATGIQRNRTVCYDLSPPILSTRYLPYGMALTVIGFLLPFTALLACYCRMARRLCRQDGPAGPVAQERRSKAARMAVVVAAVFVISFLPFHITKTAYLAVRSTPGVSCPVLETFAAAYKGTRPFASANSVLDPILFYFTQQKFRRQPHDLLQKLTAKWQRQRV
How it was run: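 1321N1 astrocytoma cells lacking endogenous P2Y receptors, stably transfected with turkey P2Y1, human P2Y2, human P2Y4 or rat P2Y6, grown in DMEM with 5% FBS, penicillin/streptomycin and 500 µg/mL G-418. Fura-2-loaded cell suspensions were exposed at 37 °C in 10 mM Hepes-buffered saline, pH 7.4, with 1 mM CaCl2 and 1 mM MgCl2. Peak [Ca2+]i rise by dual-excitation spectrofluorometry across concentrations; EC50 from curve fits; three experiments on separate days per subtype.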

[10] = target: P2Y purinoceptor 1 (Meleagris gallopavo) (UniProt P49652); experiment: Antagonist activity at turkey P2Y purinoceptor 1 expressed in human 1321N1 cells assessed as inhibition of 2-Sme-ADP-induced increase in intracellular calcium concentration by spectrofluorimetry; format: functional, cell-based
How it was run: (§4)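 Fura-2-loaded 1321N1 transfectants (turkey P2Y1, human P2Y2/P2Y4, rat P2Y6) in Hepes-buffered saline, pH 7.4, at 37 °C. Analogues were tested against equimolar reference agonist: 2-MeS-ADP for P2Y1, UTP for P2Y2/4, UDP for P2Y6. Blockade of the [Ca2+]i rise was followed by dual-excitation spectrofluorometry.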

[11] = target: T1, P2Y purinoceptor 2; experiment: Antagonist activity at human P2Y purinoceptor 2 expressed in human 1321N1 cells assessed as inhibition of UTP-induced increase in intracellular calcium concentration by spectrofluorimetry; format: functional, cell-based; how it was run: as §4
[12] = target: T2, P2Y purinoceptor 4; experiment: Antagonist activity at human P2Y purinoceptor 4 expressed in human 1321N1 cells assessed as inhibition of UTP-induced increase in intracellular calcium concentration by spectrofluorimetry; format: functional, cell-based; how it was run: as §4
[13] = target: P2Y purinoceptor 6 (Rattus norvegicus) (UniProt Q63371); experiment: Antagonist activity at rat P2Y purinoceptor 6 expressed in human 1321N1 cells assessed as inhibition of UDP-induced increase in intracellular calcium concentration by spectrofluorimetry; format: functional, cell-based; how it was run: as §4
P2Y purinoceptor 6 (Rattus norvegicus), sequence (Q63371 whole entry): as above

[14] = target: P2Y purinoceptor 1 (Meleagris gallopavo) (UniProt P49652); experiment: Agonist activity at turkey P2Y purinoceptor 1 expressed in human 1321N1 cells assessed as increase in intracellular calcium concentration at 100 uM by spectrofluorimetry; format: functional, cell-based
[15] = target: T1, P2Y purinoceptor 2; experiment: Agonist activity at human P2Y purinoceptor 2 expressed in human 1321N1 cells assessed as increase in intracellular calcium concentration at 100 uM by spectrofluorimetry; format: functional, cell-based

Nc1ncnc2c1ncn2[C@@H]1O[C@H](COP(=O)(O)OP(=O)(O)OP(=O)(O)OP(=O)(O)OC[C@H]2O[C@@H](n3ccc(=O)[nH]c3=O)[C@H](O)[C@@H]2O)[C@@H](O)[C@H]1O
metabolised at 20 min [1]: 18%

BP(=O)(OP(=O)(O)OC[C@H]1O[C@@H](n2ccc(=O)[nH]c2=O)[C@H](O)[C@@H]1O)OP(=O)(O)OC[C@H]1O[C@@H](n2ccc(=O)[nH]c2=O)[C@H](O)[C@@H]1O.CCCCN(CCCC)CCCC.CCCCN(CCCC)CCCC.CCCCN(CCCC)CCCC
Stability [2]: Stable | Stability [3]: Stable | Stability [4]: Stable | Activity [5]: inactive | Activity [6]: inactive

BP(=O)(OP(=O)(O)OP(=O)(O)OC[C@H]1O[C@@H](n2cnc3c(N)ncnc32)[C@H](O)[C@@H]1O)OP(=O)(O)OP(=O)(O)OC[C@H]1O[C@@H](n2cnc3c(N)ncnc32)[C@H](O)[C@@H]1O.CCCCN(CCCC)CCCC.CCCCN(CCCC)CCCC.CCCCN(CCCC)CCCC.CCCCN(CCCC)CCCC.CCCCN(CCCC)CCCC
Stability [2]: Unstable | Stability [3]: Stable | Stability [4]: Stable | Activity [5]: Active | Activity [6]: inactive

BP(=O)(OP(=O)(O)OP(=O)(O)OC[C@H]1O[C@@H](n2ccc(=O)[nH]c2=O)[C@H](O)[C@@H]1O)OP(=O)(O)OP(=O)(O)OC[C@H]1O[C@@H](n2ccc(=O)[nH]c2=O)[C@H](O)[C@@H]1O.CCCCN(CCCC)CCCC.CCCCN(CCCC)CCCC.CCCCN(CCCC)CCCC.CCCCN(CCCC)CCCC.CCCCN(CCCC)CCCC
Stability [2]: Stable | Stability [3]: Stable | Stability [4]: Stable | Activity [5]: inactive | Activity [6]: inactive

O=c1ccn([C@@H]2O[C@H](COP(=O)(O)OP(=O)(O)OP(=O)(O)OC[C@H]3O[C@@H](n4ccc(=O)[nH]c4=O)[C@H](O)[C@@H]3O)[C@@H](O)[C@H]2O)c(=O)[nH]1
metabolised at 20 min [1]: 21%

Nc1ncnc2c1ncn2[C@@H]1O[C@H](COP(=O)(O)OP(=O)(O)OP(=O)(O)OC[C@H]2O[C@@H](n3cnc4c(N)ncnc43)[C@H](O)[C@@H]2O)[C@@H](O)[C@H]1O
metabolised at 20 min [1]: 22%

BP(=O)(OP(=O)(O)OC[C@H]1O[C@@H](n2cnc3c(N)ncnc32)[C@H](O)[C@@H]1O)OP(=O)(O)OP(=O)(O)OC[C@H]1O[C@@H](n2cnc3c(N)ncnc32)[C@H](O)[C@@H]1O.CCCCN(CCCC)CCCC.CCCCN(CCCC)CCCC.CCCCN(CCCC)CCCC.CCCCN(CCCC)CCCC (stereo in doubt; 6A)
metabolised at 20 min [1]: 1.6% | EC50 [7]: 3000 nM | EC50 ([6]; 1321-n1): Not Active | EC50 [8]: Not Active

BP(=O)(OP(=O)(O)OC[C@H]1O[C@@H](n2ccc(=O)[nH]c2=O)[C@H](O)[C@@H]1O)OP(=O)(O)OP(=O)(O)OC[C@H]1O[C@@H](n2ccc(=O)[nH]c2=O)[C@H](O)[C@@H]1O.CCCCN(CCCC)CCCC.CCCCN(CCCC)CCCC.CCCCN(CCCC)CCCC.CCCCN(CCCC)CCCC (stereo in doubt; 7A)
metabolised at 20 min [1]: 3% | EC50 [8]: Not Active | EC50 ([9]; read-out: EC50): 1930 nM

BP(=O)(OP(=O)(O)OC[C@H]1O[C@@H](n2ccc(=O)[nH]c2=O)[C@H](O)[C@@H]1O)OP(=O)(O)OP(=O)(O)OC[C@H]1O[C@@H](n2ccc(=O)[nH]c2=O)[C@H](O)[C@@H]1O.CCCCN(CCCC)CCCC.CCCCN(CCCC)CCCC.CCCCN(CCCC)CCCC.CCCCN(CCCC)CCCC (stereo in doubt; 7B)
Activity [10]: inactive | Activity [11]: inactive | Activity [12]: inactive | Activity [13]: inactive | Activity [14]: Active

BP(=O)(OP(=O)(O)OC[C@H]1O[C@@H](n2cnc3c(N)ncnc32)[C@H](O)[C@@H]1O)OP(=O)(O)OP(=O)(O)OC[C@H]1O[C@@H](n2ccc(=O)[nH]c2=O)[C@H](O)[C@@H]1O.CCCCN(CCCC)CCCC.CCCCN(CCCC)CCCC.CCCCN(CCCC)CCCC.CCCCN(CCCC)CCCC (stereo in doubt; 8A) [listing 1 of 2 here]
metabolised at 20 min [1]: 1.5% | EC50 ([6]; 1321-n1): Not Active | EC50 [8]: Not Active | EC50 ([9]; read-out: EC50): 1290 nM

BP(=O)(OP(=O)(O)OC[C@H]1O[C@@H](n2cnc3c(N)ncnc32)[C@H](O)[C@@H]1O)OP(=O)(O)OP(=O)(O)OC[C@H]1O[C@@H](n2ccc(=O)[nH]c2=O)[C@H](O)[C@@H]1O.CCCCN(CCCC)CCCC.CCCCN(CCCC)CCCC.CCCCN(CCCC)CCCC.CCCCN(CCCC)CCCC (stereo in doubt; 8A) [listing 2 of 2 here]
Activity [10]: inactive | Activity [11]: inactive | Activity [12]: inactive | Activity [13]: inactive | Activity [14]: Active

BP(=O)(OP(=O)(O)OC[C@H]1O[C@@H](n2ccc(=O)[nH]c2=O)[C@H](O)[C@@H]1O)OP(=O)(O)OP(=O)(O)OC[C@H]1O[C@@H](n2cnc3c(N)ncnc32)[C@H](O)[C@@H]1O.CCCCN(CCCC)CCCC.CCCCN(CCCC)CCCC.CCCCN(CCCC)CCCC.CCCCN(CCCC)CCCC (stereo in doubt; 9A) [listing 1 of 2 here]
metabolised at 20 min [1]: 3% | EC50 [7]: 500 nM | EC50 [8]: Not Active | EC50 ([9]; read-out: EC50): 20900 nM

BP(=O)(OP(=O)(O)OC[C@H]1O[C@@H](n2ccc(=O)[nH]c2=O)[C@H](O)[C@@H]1O)OP(=O)(O)OP(=O)(O)OC[C@H]1O[C@@H](n2cnc3c(N)ncnc32)[C@H](O)[C@@H]1O.CCCCN(CCCC)CCCC.CCCCN(CCCC)CCCC.CCCCN(CCCC)CCCC.CCCCN(CCCC)CCCC (stereo in doubt; 9A) [listing 2 of 2 here]
Activity [10]: inactive | Activity [11]: inactive | Activity [12]: inactive | Activity [13]: inactive | Activity [15]: Active

BP(=O)(OC[C@H]1O[C@@H](n2ccc(=O)[nH]c2=O)[C@H](O)[C@@H]1O)OP(=O)(O)OP(=O)(O)OC[C@H]1O[C@@H](n2ccc(=O)[nH]c2=O)[C@H](O)[C@@H]1O.CCCCN(CCCC)CCCC.CCCCN(CCCC)CCCC.CCCCN(CCCC)CCCC (stereo in doubt; 11B)
Activity [10]: inactive | Activity [11]: inactive | Activity [12]: inactive | Activity [13]: inactive | Activity [14]: Active

BP(=O)(OC[C@H]1O[C@@H](n2cnc3c(N)ncnc32)[C@H](O)[C@@H]1O)OP(=O)(O)OP(=O)(O)OP(=O)(O)OC[C@H]1O[C@@H](n2cnc3c(N)ncnc32)[C@H](O)[C@@H]1O.CCCCN(CCCC)CCCC.CCCCN(CCCC)CCCC.CCCCN(CCCC)CCCC.CCCCN(CCCC)CCCC (stereo in doubt; 12A)
Drug degradation ([2]; 20 min): 2.5% | EC50 [7]: 1480 nM | EC50 ([6]; read-out: EC50): 25.9 µM | EC50 [8]: Not Active | EC50 ([9]; 1321-n1): Not Active

BP(=O)(OC[C@H]1O[C@@H](n2ccc(=O)[nH]c2=O)[C@H](O)[C@@H]1O)OP(=O)(O)OP(=O)(O)OP(=O)(O)OC[C@H]1O[C@@H](n2ccc(=O)[nH]c2=O)[C@H](O)[C@@H]1O.CCCCN(CCCC)CCCC.CCCCN(CCCC)CCCC.CCCCN(CCCC)CCCC.CCCCN(CCCC)CCCC (stereo in doubt; 13A)
Activity [10]: inactive | Activity [11]: inactive | Activity [12]: inactive | Activity [13]: inactive | Activity [15]: Active

BP(=O)(OC[C@H]1O[C@@H](n2ccc(=O)[nH]c2=O)[C@H](O)[C@@H]1O)OP(=O)(O)OP(=O)(O)OP(=O)(O)OC[C@H]1O[C@@H](n2ccc(=O)[nH]c2=O)[C@H](O)[C@@H]1O.CCCCN(CCCC)CCCC.CCCCN(CCCC)CCCC.CCCCN(CCCC)CCCC.CCCCN(CCCC)CCCC (stereo in doubt; 13B)
Activity [10]: inactive | Activity [11]: inactive | Activity [12]: inactive | Activity [13]: inactive | Activity [14]: Active

Nc1ncnc2c1ncn2[C@@H]1O[C@H](COP(=O)(O)OP(=O)(O)OP(=O)(O)OP(=O)(O)OC[C@H]2O[C@@H](n3cnc4c(N)ncnc43)[C@H](O)[C@@H]2O)[C@@H](O)[C@H]1O [DIADENOSINE TETRAPHOSPHATE]
metabolised at 20 min [1]: 17%
